According to the M2OR odorant receptor database:

Molecular target: T1, UniProt A2ATE5
T1 sequence (whole entry): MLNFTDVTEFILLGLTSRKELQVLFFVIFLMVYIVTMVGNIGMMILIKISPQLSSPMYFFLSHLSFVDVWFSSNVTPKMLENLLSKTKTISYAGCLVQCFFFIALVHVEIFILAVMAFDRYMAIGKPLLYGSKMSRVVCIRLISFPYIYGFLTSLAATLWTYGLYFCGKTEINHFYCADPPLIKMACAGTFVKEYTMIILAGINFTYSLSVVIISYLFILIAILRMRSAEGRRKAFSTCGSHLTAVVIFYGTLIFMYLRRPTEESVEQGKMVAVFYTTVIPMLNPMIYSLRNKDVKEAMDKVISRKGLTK
Conditions: stereoisomer not certain
Summary of the method: (§1)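 Each receptor–molecule pair is labelled responsive or non-responsive (inactive) according to whether the original authors judged the measured signal statistically different from baseline. The data were taken from the main text and supplementary material of published papers and checked for typos and inconsistencies. Assay methods differed by source, with transient luciferase assays in mammalian cell lines being common.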
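Note: active if original authors judged signal statistically different from baseline.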

Odorant receptor agonist call, inactive:
O=C([O-])CCCCCCC(=O)[O-].[H+].[H+]
CCCCCOC(=O)CC
OCC=Cc1ccccc1
C=CC(=C)CCC=C(C)CCC=C(C)C
CCCCCCCCOC=O
CCOC(=O)C(C)CC (centres undefined)
Cc1ccc(C(C)C)cc1
CC=C(C)C=O
CCCCCC=CCCC=O
CC(=O)OCc1ccc2c(c1)OCO2
Cc1ccc(C(C)C)c(O)c1
CCC=CCCCCC=O
CC(CC=O)CCCC(C)(C)O (centres undefined)
CC1(C)CC(=O)CC(=O)C1
CC(C)=C1CCC(C)CC1=O (centres undefined)
CCCCCCC(=O)OCCCC
CCC=CCCC=CC=O
C=CC(C)=CCC=C(C)CCC=C(C)C
OCCCCCCCCCO
CCOC(=O)CC(C)C
C1CCOC1
C=CC(=O)CCCCC
CCc1ccccc1O
CSSCc1ccco1
Cc1ccc(OC(=O)C(C)C)cc1
COc1nccnc1C
CCCCCCCCCCCO
COc1ccccc1
CC1CCC(C(C)C)C(=O)C1 (centres undefined)
Cc1occc1SSc1ccoc1C
Cc1c(C)c(C)c(C=O)c(C)c1C
C=C(C)C1CC=C(C)CC1 (centres undefined)
CCCCCC(=Cc1ccccc1)C(OC)OC
O=C(O)CCCCCBr
CC(C)=CCCC(C)=CCOC(=O)C(C)C
C=C(C)C1CCC2(C)OC2C1 (centres undefined)
c1ccc2ncccc2c1

Molecular target: T2, UniProt A2AVB0
T2 sequence (whole entry): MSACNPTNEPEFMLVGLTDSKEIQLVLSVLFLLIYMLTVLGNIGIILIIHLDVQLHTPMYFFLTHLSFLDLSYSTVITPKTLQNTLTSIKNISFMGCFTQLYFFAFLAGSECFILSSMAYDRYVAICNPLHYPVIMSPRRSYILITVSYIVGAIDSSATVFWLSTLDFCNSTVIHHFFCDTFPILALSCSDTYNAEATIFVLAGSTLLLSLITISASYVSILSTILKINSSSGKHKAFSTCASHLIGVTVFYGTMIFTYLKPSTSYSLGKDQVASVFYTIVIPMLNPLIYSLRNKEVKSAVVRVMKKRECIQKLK
Conditions: stereoisomer not certain
Summary of the method: as §1

Odorant receptor agonist call, inactive:
O=C([O-])CCCCCCC(=O)[O-].[H+].[H+]
CCCCCOC(=O)CC
OCC=Cc1ccccc1
C=CC(=C)CCC=C(C)CCC=C(C)C
CCCCCCCCOC=O
CCOC(=O)C(C)CC (centres undefined)
Cc1ccc(C(C)C)cc1
CC=C(C)C=O
CCCCCC=CCCC=O
CC(=O)OCc1ccc2c(c1)OCO2
Cc1ccc(C(C)C)c(O)c1
CCC=CCCCCC=O
CC(CC=O)CCCC(C)(C)O (centres undefined)
CC1(C)CC(=O)CC(=O)C1
CC(C)=C1CCC(C)CC1=O (centres undefined)
CCCCCCC(=O)OCCCC
CCC=CCCC=CC=O
C=CC(C)=CCC=C(C)CCC=C(C)C
OCCCCCCCCCO
CCOC(=O)CC(C)C
C1CCOC1
C=CC(=O)CCCCC
CCc1ccccc1O
CSSCc1ccco1
Cc1ccc(OC(=O)C(C)C)cc1
COc1nccnc1C
CCCCCCCCCCCO
COc1ccccc1
CC1CCC(C(C)C)C(=O)C1 (centres undefined)
Cc1occc1SSc1ccoc1C
Cc1c(C)c(C)c(C=O)c(C)c1C
C=C(C)C1CC=C(C)CC1 (centres undefined)
CCCCCC(=Cc1ccccc1)C(OC)OC
O=C(O)CCCCCBr
CC(C)=CCCC(C)=CCOC(=O)C(C)C
C=C(C)C1CCC2(C)OC2C1 (centres undefined)
c1ccc2ncccc2c1
